Data on 14 compounds can be found in ChEMBL document CHEMBL4038277, “Design, synthesis and biological evaluation of 7-methylimidazo[1,5-a]pyrazin-8(7H)-one derivatives as BRD4 inhibitors” (Bioorg Med Chem, 2017).

For one experiment, the system named is HL-60. Put plainly: Antiproliferative activity against BRD4-sensitive human HL60 cells after 72 hrs by CCK8 assay. The class given is functional, cell-based. To be noted: HL-60, 72 h. Put shortly: (§1)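 Cells seeded at 1 × 10^4 per well in 100 µL IMDM with 20% FBS. After 12 h, triple-diluted compound series added in 50 µL. Read 72 h after seeding: CCK-8 reagent added, 4 h at 37 °C, absorbance at 450 nm, blank-corrected relative to untreated control. IC50 fitted from the curve. Means ± SD from three independent experiments.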

For another experiment, the system named is K562. Briefly: Antiproliferative activity against BRD4-independent human K562 cells after 72 hrs by CCK8 assay. The class given is functional, cell-based. To be noted: K562, 72 h. In outline:
as §1
On the technique in general: Tetrazolium assays rely on reduction of a dye to a coloured formazan, in cell work by metabolically active cells.

The subject of the next experiment is MV4-11. Put plainly: Antiproliferative activity against BRD4-sensitive human MV411 cells after 72 hrs by CCK8 assay. The class given is functional, cell-based. To be noted: MV4-11, 72 h. In outline:
as §1

In experiment [1] the target is T1, Bromodomain-containing protein 4 (Homo sapiens, UniProt O60885). Put plainly: Inhibition of BRD4-BD1 (44 to 168 residues) (unknown origin) using histone H4 peptide as substrate preincubated for 15 mins followed by addition of substrate measured after 60 mins by AlphaScreen assay.
For experiment [2], the target named is T1, Bromodomain-containing protein 4. Briefly: Inhibition of BRD4-BD2 (333 to 460 residues) (unknown origin) using histone H4 peptide as substrate preincubated for 15 mins followed by addition of substrate measured after 60 mins by AlphaScreen assay. Background: Bead proximity is the source of the signal in Alpha formats.
For experiment [3] the target is unchanged. Briefly: Inhibition of recombinant human His-tagged BRD4-BD1 expressed in bacteria using biotinylated H4-tetraacetyl peptide as substrate after 20 mins by AlphaScreen assay.

Some results are limits rather than exact numbers.

For orientation: IC50 means the concentration needed to halve the response being measured. `Cc1sc2c(c1C)C(c1ccc(Cl)cc1)=N[C@@H](CC(=O)OC(C)(C)C)c1nnc(C)n1-2`: the IC50 in the experiment on HL-60 stood at 110 nM; in the experiment with K562 it was 9120 nM; in the experiment with MV4-11, 80 nM.
On to `CC(=O)Nc1ccc(CNc2cccc(Oc3ccc(S(C)(=O)=O)cc3-c3cn(C)c(=O)c4cncn34)c2)cc1`, for which the IC50 amounted to 380 nM in experiment [1] and 180 nM in experiment [2].
Turning to `Cn1cc(-c2cc(S(C)(=O)=O)ccc2Oc2ccc(F)cc2F)n2cncc2c1=O`, the IC50 is 520 nM in experiment [1]; 580 nM in experiment [2]; 2860 nM in the experiment with HL-60; over 10000 nM in the experiment on K562; 1850 nM in the experiment on MV4-11.
For the compound `CCS(=O)(=O)c1ccc(Oc2cccc(NS(=O)(=O)c3ccccc3F)c2)c(-c2cn(C)c(=O)c3cncn23)c1`, the results for the IC50 in experiment [1] and in experiment [2] were 240 nM and 170 nM, respectively.
Regarding `CCS(=O)(=O)c1ccc(Oc2cccc(NCc3ccc(NC(C)=O)cc3)c2)c(-c2cn(C)c(=O)c3cncn23)c1`, the IC50 in experiment [1] is 130 nM; in experiment [2], 40 nM; in the experiment with HL-60, 2860 nM; in the experiment with K562 it was over 10000 nM; in the experiment on MV4-11, 170 nM.
`Cn1cc(-c2cc(S(C)(=O)=O)ccc2Oc2cccc(NCc3ccc(C#N)cc3)c2)n2cncc2c1=O`: the IC50 in experiment [1] was 350 nM; in experiment [2] it was 180 nM; with HL-60 it was 6100 nM; in the experiment with K562, over 10000 nM; with MV4-11, 4200 nM.
In the case of `CCS(=O)(=O)c1ccc(Oc2ccc(F)cc2F)c(-c2cn(C)c(=O)c3cncn23)c1`, the IC50 in experiment [1] is 240 nM; in experiment [2], 260 nM; with HL-60, 620 nM; in the experiment with K562, over 10000 nM; with MV4-11, 410 nM.
The matching figures for `Cn1cc(-c2cc(S(C)(=O)=O)ccc2Oc2cccc(NCc3ccc(F)cc3)c2)n2cncc2c1=O`: 680 nM, 320 nM, 1400 nM, over 10000 nM and 950 nM.
Turning to `COc1cccc(CNc2cccc(Oc3ccc(S(C)(=O)=O)cc3-c3cn(C)c(=O)c4cncn34)c2)c1`, the IC50 was 430 nM in experiment [1]; 190 nM in experiment [2]; 1530 nM in the experiment with HL-60; over 10000 nM in the experiment with K562; 1160 nM in the experiment with MV4-11.
For the compound `CCS(=O)(=O)c1ccc(Oc2cccc(NS(=O)(=O)c3ccc(OC)cc3)c2)c(-c2cn(C)c(=O)c3cncn23)c1`, the IC50 was determined as 200 nM in experiment [1] and 140 nM in experiment [2].
Consider `CCS(=O)(=O)c1ccc(Oc2cccc(NS(=O)(=O)c3cccs3)c2)c(-c2cn(C)c(=O)c3cncn23)c1`, for which the values for the IC50 in experiment [1] and in experiment [2] were 390 nM and 280 nM, respectively.
On to `CCS(=O)(=O)c1ccc(Oc2cccc(NCc3ccc(C#N)cc3)c2)c(-c2cn(C)c(=O)c3cncn23)c1`, for which the 50% inhibitory concentration (IC50) in experiment [1] is 130 nM; in experiment [2] it was 76 nM; in the experiment on HL-60, 570 nM; in the experiment on K562, over 10000 nM; in the experiment with MV4-11, 180 nM.
Turning to `CCS(=O)(=O)c1ccc(Oc2ccc(F)cc2)c(-c2cn(C)c(=O)c3cncn23)c1`, the IC50 in experiment [1] was 200 nM; in experiment [2], 220 nM; in the experiment with HL-60, 940 nM; in the experiment with K562, over 10000 nM; in the experiment with MV4-11 it was 780 nM.
In general, Ki refers to the dissociation constant of the complex between target and ligand, obtained from inhibition or displacement. On to `CCS(=O)(=O)Nc1ccc(Oc2ccc(F)cc2F)c(-c2cn(C)c(=O)c3[nH]ccc23)c1` [MIVEBRESIB], for which the IC50 in experiment [1] is 74 nM; in experiment [2] it was 69 nM; in the experiment with HL-60 it was 90 nM; in the experiment with K562, over 10000 nM; in the experiment on MV4-11, 70 nM. For the same compound, the Ki in experiment [3] was 15 nM.
